The whole screen tested about 1,300 compounds, of which about 40 (3%) were called active. How the calls were made is not given here. Not all results are given here. Potency and affinity values are given separately.

This experiment is described as follows: growth inhibition of wild-type E. coli BW25113 pool, dose response, OD615 (AID 635).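 Further: growth measured after 20 h with compound at 37 °C.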 The settings on record: pooled mutant strains; at 100 µM (top of the series). Put shortly:
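Material: Keio BW25113 knockout pool, 1,275 strains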
As for `Brc1cccc(-c2n[nH]c(-c3ccccc3)n2)c1`, the growth inhibition is 4.22% (inactive).

`CCn1cc(C(=O)Nc2nncs2)c(=O)c2cc(F)c(N3CCN(C(=O)c4ccco4)CC3)cc21`: the growth inhibition is 15.6% (inactive). As to `CCCc1cc(C(=O)N2CCN(c3ccccc3C)CC2)cs1`, the growth inhibition is 3.4% (inactive). Consider `CC(C)OCCCNc1ncnc2c1[nH]c1ccccc12`, for which the growth inhibition was 0.81% (inactive). Take `CCOC(=O)C1CN(c2cc3c(cc2F)c(=O)c(C(=O)O)cn3CC)OC1C(=O)OCC` (stereo not given): the growth inhibition was 0.67% (inactive). For `COc1cccc(-c2cc(C(=O)N3CCc4ccccc4C3)no2)c1` the value was -1.57% (inactive); for `COc1cccc(-c2csc(N3CCN(C(=O)C4CCCCC4)CC3)n2)c1`, -1.87% (inactive).

As for `COc1ccc2[nH]c3c(=O)n(CCCCC(=O)NCCN4CCCC4)c(=S)[nH]c3c2c1`, the growth inhibition was -2.44% (inactive). For `COc1ccc(C(=O)Nn2cnc3scc(-c4cccs4)c3c2=O)c(O)c1`, the growth inhibition was 0.89% (inactive). Turning to `CCOc1ccc2nc(NC(=O)C(CC)Sc3nc(C)cc(=O)[nH]3)sc2c1` (stereo not given), the growth inhibition was 0.31% (inactive). Regarding `O=S(=O)(Nc1cc(Cl)ccc1N1CCCCC1)c1cccs1`, the growth inhibition was 3.05% (inactive).

`COC(=O)c1ccc(CSc2nc3ccccc3o2)cc1`: the growth inhibition is -2.69% (inactive). As for `CCc1nc2sc3ccccc3c(=O)c2c(=O)n1Cc1ccco1`, the growth inhibition is 5.6% (inactive).

For `COc1ccc2[nH]c(=O)c(CN(C(=O)NC3CCCCC3)C3CCCCC3)cc2c1`, the growth inhibition is -1.14% (inactive).

Regarding `CN1/C(=C\C(=O)COc2ccc3c(c2)OCO3)C(C)(C)c2ccccc21`, the growth inhibition is -6.25% (inactive). Consider `O=C(c1ccc(COc2c(F)c(F)cc(F)c2F)o1)N1CCN(c2ccc(Cl)cc2)CC1`, for which the growth inhibition is -6.87% (inactive). For `COC(=O)c1c(NC(=O)Cc2cccs2)sc2c1CCCC2` the value was 4.36% (inactive); for `CC1=C(C(=O)OC2CCCCCCC2)C(c2cccc(O)c2)NC(=O)N1` (stereo not given), 3.15% (inactive). For the compound `Cc1cc(Nc2ccccc2)nc(-c2ccccc2O)n1`, the growth inhibition was 1.65% (inactive). With `COc1ccc(-c2[nH]ncc2Oc2ccccc2OC)c(O)c1`, the growth inhibition is 7.41% (inactive).

Take `COCc1nnc(NC(=O)c2ccc(S(=O)(=O)N(C)C3CCCCC3)cc2)o1`: the growth inhibition was 0.24% (inactive). To `Cc1c(NC(=O)Nc2ccc(Cl)c(Cl)c2)c(=O)n(-c2ccccc2)n1C` belongs 1.5% (inactive). Turning to `COc1ccccc1N1CCN(C(c2ccccc2Cl)c2nnnn2C(C)(C)C)CC1` (stereo not given), the growth inhibition is -0.1% (inactive). `COc1cccc(-c2cc(C(=O)N3CC4(C)CC3CC(C)(C)C4)no2)c1` (stereo not given): the growth inhibition was 0.09% (inactive). Regarding `Cc1ccc(Nc2nc(CSc3nnnn3-c3ccccc3)cs2)cc1`, the growth inhibition is -12.4% (inactive). As for `Cc1ccc2c(c1)NC(=O)C(CC(=O)NCCCN1CCN(c3cc(Cl)ccc3C)CC1)O2` (stereo not given), the growth inhibition is 1.34% (inactive).

With `CC1CCCC(C)N1C(=O)CN1C(=O)C(C)(C)Oc2ccc(C(=O)NC3CCCCC3)cc21` (stereo not given), the growth inhibition was -0.3% (inactive).

Turning to `CC1CN(c2oc(COc3ccc(Cl)cc3Cl)nc2C#N)CC(C)O1` (stereo not given), the growth inhibition was -5.37% (inactive).

In the case of `Cc1noc(NS(=O)(=O)c2ccc(NC(=O)Nc3ccc(Cl)c(Cl)c3)cc2)c1C`, the growth inhibition is 7.34% (active). As for `O=C(c1ccc2c(=O)n(C3CCCC3)c(=S)[nH]c2c1)N1CCN(C2CCCCC2)CC1`, the growth inhibition is 0.27% (inactive).

Regarding `Cc1cccc(S(=O)(=O)Nc2nc3ccccc3nc2NCc2ccco2)c1`, the growth inhibition is 2.5% (inactive). Take `O=C(CSc1nnnn1C1CCCCC1)Nc1nc2c(s1)CCCC2`: the growth inhibition was -0.43% (inactive). As for `CCOC(=O)c1cn(CC)c2cc(N3CCOCC3)c(F)cc2c1=O`, the growth inhibition was 3.52% (inactive). In the case of `CCn1c2ccccc2c2nnc(SCc3ccccc3)nc21`, the growth inhibition was -4.04% (inactive). For `Cc1csc(NC(=O)c2cccc(Cn3nc(C)c(Br)c3C)c2)n1` the value was 1.33% (inactive); for `Cc1ccccc1Cn1nc(C)c(NC(=O)c2noc3c2CCc2ccccc2-3)c1C`, -4.26% (inactive); for `CCn1cc(C(=O)O)c(=O)c2cnc(N3CCN(C(=O)Nc4ccccc4)CC3)nc21`, 5.46% (inactive).

Consider `CC1CCN(S(=O)(=O)c2ccc(Cl)cc2Br)CC1`, for which the growth inhibition is 7.88% (inactive). For `CCN(CC)c1nc(N)c2c(N)nc3c(c2c1C#N)CC(c1ccccc1)O3` (stereo not given) the value was 9.58% (inactive); for `COc1ccc(NS(=O)(=O)c2ccc3oc(Nc4ccc5c(c4)OCCO5)nc3c2)cc1`, -4.76% (inactive); for `O=C(CCSc1nc(-c2ccco2)cc(C(F)(F)F)n1)N1CCCc2ccccc21`, -1.07% (inactive). For `CCOC(=O)c1nnn(-c2nonc2-n2cccc2)c1CN1CCC(C)CC1` the value was 3.87% (inactive); for `CC(=O)Nc1cccc(NC(=O)c2oc3ccccc3c2C)c1`, 2.78% (inactive); for `Cc1nc2c(C(=O)NCc3ccc4c(c3)OCO4)c[nH]n2c(=O)c1Cc1ccccc1F`, 0.56% (inactive). To `OCCn1c(-c2ccc3c(c2)OCO3)csc1=Nc1ccccc1` belongs -0.74% (inactive); to `CCCn1nnnc1NC(=O)CSc1ccc(Cl)cc1`, 1.76% (inactive); to `CCc1ccccc1N(C)C(=O)CCc1nc(-c2ccc(C)cc2)no1`, -3.1% (inactive). For the compound `Cc1csc(SCC(=O)Nc2nc(-c3ccccc3)cs2)n1`, the growth inhibition was 0.45% (inactive). For `N#Cc1ccc(NC(=O)Nc2ccc(Cl)cc2)cc1` the value was 12.7% (inactive); for `Cc1cc(N2CCCCC2)n2ncc(-c3ccccc3)c2n1`, 1.76% (inactive); for `CCOc1ccc(N(CC(=O)Nc2cccc(Cl)c2)S(=O)(=O)c2c(C)noc2C)cc1`, 2.36% (inactive). With `CC(C)c1nnc(NC(=O)c2c(O)c3cccc4c3n(c2=O)CC4)s1`, the growth inhibition was -11% (inactive).

In the case of `Cc1cccc(N2CCN(C(=O)C34CC5CC(CC(C5)C3)C4)CC2)c1C`, the growth inhibition is 4.49% (inactive). For `Cc1ccc(CN2C(=O)NC(=O)C3(Cc4c(nc5ccccn5c4=O)N4CCCCCC43)C2=O)cc1` (stereo not given) the value was -2% (inactive). To `CCn1nc(-c2ccccc2)nc2c(=O)n(C)c(=O)nc1-2` belongs 1.94% (inactive); to `CC(C)C(C(=O)NCc1ccco1)N(C(=O)CNS(=O)(=O)c1ccc(Cl)cc1)C1CCCC1` (stereo not given), -9.91% (inactive). Regarding `O=C(c1cc2ccccc2o1)N1CCN(c2ccccc2Cl)CC1`, the growth inhibition is -2.73% (inactive).

Take `O=C(NC1CCCCCCC1)c1ccccc1O`: the growth inhibition was 0.38% (inactive). To `CCOC(=O)c1ccc(N2C(=O)c3n[nH]c(C)c3C2c2ccc(OC)cc2OC)cc1` (stereo not given) belongs -0.55% (inactive). For `CCOC(=O)c1ccc(-n2[nH]c(-c3ccccc3)cc2=O)cc1` the value was -2.7% (inactive). Consider `COc1ccc2nc(NC(=O)CSc3nnnn3C3CCCCC3)sc2c1`, for which the growth inhibition was 0.18% (inactive). Take `CCN(C(=O)c1ccc(C(C)(C)C)cc1)c1nnc(Cn2nnc3ccccc32)s1`: the growth inhibition was 2.41% (inactive).

As for `Cc1nn(-c2ccccc2)c2sc(C(=O)N(CC(=O)NC(C)(C)C)Cc3ccco3)cc12`, the growth inhibition is -4.44% (inactive). `COc1ccc(Cn2c(=O)sc3ccccc32)cc1`: the growth inhibition is 2.87% (inactive). With `Oc1ccccc1-c1cc(-c2ccc3c(c2)OCCO3)n[nH]1`, the growth inhibition was 5.21% (inactive). For `CCOc1ccc(S(=O)(=O)Nc2cccc(Cl)c2)cc1`, the growth inhibition is 12.8% (inactive). To `O=C(c1cccs1)N(Cc1nc2sc3c(c2c(=O)[nH]1)CCCC3)C1CCCC1` belongs -3.44% (inactive); to `Cc1ccc(Cl)cc1NC(=O)CC(O)(C(F)(F)F)C(F)(F)F`, 15.3% (inactive). Turning to `CC(C)(C)OC(=O)N1CCC[C@H]1c1nnc(SCc2ccc(Cl)cc2Cl)o1`, the growth inhibition is 6.74% (inactive). For the compound `Cc1cccc(N(C)C(=O)c2cc3cc4ccc(C)cc4nc3o2)c1`, the growth inhibition was -7.96% (inactive). Turning to `CCOC(=O)c1cn(CC)c2cc(N3CCCCC3)c(F)cc2c1=O`, the growth inhibition is -1.4% (inactive). To `CCOC(=O)c1sc(NC(=O)CSc2n[nH]c(-c3ccccc3)n2)c(C#N)c1C` belongs 1.14% (inactive); to `c1ccc(-c2oc3ncnc(NCCCn4ccnc4)c3c2-c2ccccc2)cc1`, 13.2% (inactive); to `Brc1cc(Br)c2ncnc(N3CCCCC3)c2c1`, 1.95% (inactive). For the compound `Cc1ccc(C)c(SCC(=O)Nc2nnc(-c3ccccc3)o2)c1`, the growth inhibition was 6.77% (inactive). To `CCOC(=O)c1cnc(-n2nc(C)cc2C)nc1NCc1ccccc1` belongs 0.66% (inactive); to `N#Cc1c(NC(NC(=O)c2ccco2)C(=O)c2ccccc2)sc2c1CCCC2` (stereo not given), 1.57% (inactive). Take `COc1ccccc1-c1noc(CCC(=O)Nc2cccc(C(F)(F)F)c2)n1`: the growth inhibition is 9.08% (inactive). Regarding `Cc1noc(C)c1S(=O)(=O)N(CCc1ccccc1)Cc1ccccc1`, the growth inhibition was 3.25% (inactive).

In the case of `Fc1ccc(Br)cc1C1C=C(c2ccc(Br)s2)Nc2ncnn21` (stereo not given), the growth inhibition is -4.11% (inactive).

Turning to `Cc1cccc(Nc2nc(-c3ccccn3)cs2)n1`, the growth inhibition is -0.44% (inactive). For `c1ccc2c(c1)CCN(c1nc3cc4c(cc3s1)OCCO4)C2` the value was 0.44% (inactive); for `Cc1cc(Cl)cc(C)c1OCCCCn1ccnc1`, 8.19% (inactive); for `COc1cc(-c2nc(Cc3ccccc3Cl)no2)cc(OC)c1OC`, -4.44% (inactive). As to `CC1(C)CC(=O)C=C(NCCN2CCN(C(=O)Nc3ccc(Cl)c(Cl)c3)CC2)C1`, the growth inhibition was 3.54% (inactive). For `CCCCOn1c(C)c(C(=O)OCC)c2c3nonc3ccc21` the value was 2.87% (inactive). `Cc1ccc(C(C(=O)NC2CCCC2)N(Cc2cccs2)C(=O)CNC(=O)c2cccs2)o1` (stereo not given): the growth inhibition was 5.18% (inactive).

Consider `Cc1[nH]n2c(=O)c3c(nc2c1-c1ccc(Cl)cc1)CCC3`, for which the growth inhibition was -1.19% (inactive). For `CCOC(=O)c1ccc(NC(=O)CCc2nc(-c3ccccc3Cl)no2)cc1` the value was -0.84% (inactive); for `CC(C)(C)n1nnnc1C(c1cccs1)N(Cc1ccccc1)Cc1cccnc1` (stereo not given), 3.16% (inactive).

Source of the values: PubChem BioAssay AID635 (SRMLSC, 2007).
